Values after ≈ are worked out from the molar mass of the structure shown.
Legend:
[1] = Toxicity against Artemia salina larvae; type: organism-based; conditions: in vivo
Procedure, shortened: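 Quadruplicate wells; mortality counted after 24 and 36 h at 27 °C. LC50 from probit analysis of dose-mortality data from six independent experiments.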

Solanum lycopersicum = assay: Phytotoxicity in tomato leaf assessed as chlorosis in the leaf at 10^-5 M by tomato cutting assay; type: organism-based; conditions: in vivo, 10 µM
Procedure, shortened: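 Young greenhouse tomato plants cut with razor; stems immersed in toxin solutions (10^-3 to 10^-6 M; compound in small MeOH volume diluted with water) 24 h at 22 °C, 12-h photoperiod, fluorescent light. Then moved to distilled water 48 h under same conditions; symptoms (e.g. chlorosis, wilting) scored visually.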

Ascochyta rabiei = assay: Antifungal activity against Ascochyta rabiei ITEM 1067 at 15 ug/disk by paper disk method; type: functional
Procedure, shortened: (§1)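 Agar diffusion: a 0.7% water-agar overlay carrying 10^4 conidia/mL (or yeast cells) is poured on PDA. 6-mm cellulose disks loaded with methanolic compound at 5 or 15 µg/disk are air-dried and applied, with nystatin as comparator. Plates incubated 24-72 h at 25 °C; inhibition halo diameter read from three disks. Agar under each disk is subcultured on PDA to score fungicidal/fungistatic effect. Experiment run twice and averaged.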

Botrytis cinerea [2] = assay: Antifungal activity against Botrytis cinerea ITEM 966 at 15 ug/disk by paper disk method; type: functional; procedure, shortened: as §1
Fusarium verticillioides = assay: Antifungal activity against Fusarium moniliforme ITEM 1497 at 15 ug/disk by paper disk method; type: functional; procedure, shortened: as §1
Wickerhamomyces anomalus [3] = assay: Antifungal activity against Pichia anomala ITEM 1661 at 15 ug/disk by paper disk method; type: functional
Procedure, shortened: (§2)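 Agar overlay disk diffusion on plant-derived filamentous fungi and yeasts: 0.7% water-agar seeded with 10^4 conidia/mL or a yeast cell suspension, poured over PDA. 6-mm cellulose disks were loaded from methanolic solutions and air-dried, with nystatin as comparator. Plates ran 24-72 h at 25 °C; inhibition halo was measured over three disks. Agar beneath disks was subcultured on PDA to separate fungicidal from fungistatic, scored in four classes; run twice, averaged.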

Alternaria alternata [4] = assay: Antifungal activity against Alternaria alternata ITEM 468 at 15 ug/disk by paper disk method; type: functional; procedure, shortened: as §1
Kluyveromyces marxianus = assay: Antifungal activity against Kluyveromyces fragilis ITEM 1657 at 15 ug/disk by paper disk method; type: functional; procedure, shortened: as §2
Fusarium subglutinans = assay: Antifungal activity against Fusarium subglutinans at 15 ug/disk by paper disk method; type: functional; procedure, shortened: as §1
Fusarium acuminatum = assay: Antifungal activity against Fusarium acuminatum ITEM 795 at 15 ug/disk by paper disk method; type: functional; procedure, shortened: as §1
Alternaria citri = assay: Antifungal activity against Alternaria citri ITEM 466 at 15 ug/disk by paper disk method; type: functional
Procedure, shortened: (§3)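 Agar overlay diffusion: 0.7% water-agar with 10^4 conidia/mL of test fungus poured over PDA; 6-mm cellulose disks impregnated with methanolic compound solution, air-dried. Incubated 25 °C for 24-72 h by fungus; growth-inhibition halo diameter from three replicate disks. Agar under disks then subcultured on PDA to score fungicidal/fungistatic classes. Repeated twice, averaged.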

[5] = test system: Fusarium oxysporum f. sp. lycopersici; assay: Antifungal activity against Fusarium oxysporum f. sp. lycopersici ITEM 1462 at 15 ug/disk by paper disk method; type: functional; procedure, shortened: as §1
Fusarium graminearum = assay: Antifungal activity against Fusarium graminearum ITEM 2 at 15 ug/disk by paper disk method; type: functional; procedure, shortened: as §3
Pichia kluyveri = assay: Antifungal activity against Pichia kluyveri ITEM 1649 at 15 ug/disk by paper disk method; type: functional; procedure, shortened: as §2
Botrytis cinerea [6] = assay: Antifungal activity against Botrytis cinerea at 15 ug/disk by paper disk method; type: functional; procedure, shortened: as §1
Wickerhamomyces anomalus [7] = assay: Antifungal activity against Pichia anomala ITEM 1625 at 15 ug/disk by paper disk method; type: functional; procedure, shortened: as §2
Kluyveromyces lactis = assay: Antifungal activity against Kluyveromyces lactis ITEM 1656 at 15 ug/disk by paper disk method; type: functional; procedure, shortened: as §2
Aspergillus parasiticus = assay: Antifungal activity against Aspergillus parasiticus ITEM 11 at 15 ug/disk by paper disk method; type: functional; procedure, shortened: as §1
[8] = test system: Meyerozyma guilliermondii; assay: Antifungal activity against Pichia guilliermondii ITEM 1644 at 15 ug/disk by paper disk method; type: functional; procedure, shortened: as §2
Penicillium verrucosum = assay: Antifungal activity against Penicillium verrucosum ITEM 439 at 15 ug/disk by paper disk method; type: functional; procedure, shortened: as §2
Aspergillus flavus = assay: Antifungal activity against Aspergillus flavus ITEM 9 at 15 ug/disk by paper disk method; type: functional; procedure, shortened: as §1
[9] = test system: Penicillium brevicompactum; assay: Antifungal activity against Penicillium brevicompactum ITEM 449 at 15 ug/disk by paper disk method; type: functional; procedure, shortened: as §2
Fusarium incarnatum = assay: Antifungal activity against Fusarium semitectum ITEM 393 at 15 ug/disk by paper disk method; type: functional; procedure, shortened: as §1
Alternaria alternata [10] = assay: Antifungal activity against Alternaria alternata ITEM 526 at 15 ug/disk by paper disk method; type: functional; procedure, shortened: as §1
Fusarium oxysporum [11] = assay: Antifungal activity against Fusarium oxysporum ITEM 149 at 15 ug/disk by paper disk method; type: functional; procedure, shortened: as §1
Plenodomus tracheiphilus = assay: Antifungal activity against Phoma tracheiphilla ITEM 1605 at 15 ug/disk by paper disk method; type: functional; procedure, shortened: as §2
[12] = test system: Cladosporium cladosporioides; assay: Antifungal activity against Cladosporium cladosporioides ITEM 2079 at 15 ug/disk by paper disk method; type: functional; procedure, shortened: as §1
Starmera dryadoides = assay: Antifungal activity against Pichia dryadoides ITEM 1663 at 15 ug/disk by paper disk method; type: functional; procedure, shortened: as §2
Fusarium oxysporum [13] = assay: Antifungal activity against Fusarium oxysporum ITEM 1462 at 15 ug/disk by paper disk method; type: functional; procedure, shortened: as §1
Cladosporium cucumerinum = assay: Antifungal activity against Cladosporium cucumerinum ITEM 2095 at 15 ug/disk by paper disk method; type: functional; procedure, shortened: as §1
Candida maltosa = assay: Antifungal activity against Candida maltosa ITEM 1639 at 15 ug/disk by paper disk method; type: functional; procedure, shortened: as §1
Rhodotorula mucilaginosa = assay: Antifungal activity against Rhodotorula pilimanae at 15 ug/disk by […]; type: functional
[14] = test system: Meyerozyma guilliermondii; assay: Antifungal activity against Candida guilliermondii ITEM 1638 at 15 ug/disk by paper disk method; type: functional; procedure, shortened: as §1
Alternaria alternata [15] = assay: Antifungal activity against Alternaria alternata ITEM 750 at 15 ug/disk by paper disk method; type: functional; procedure, shortened: as §1
Alternaria alternata [16] = assay: Antifungal activity against Alternaria alternata ITEM 511 at 15 ug/disk by paper disk method; type: functional; procedure, shortened: as §1
Saccharomyces cerevisiae = assay: Antifungal activity against Saccharomyces cerevisiae ITEM 1633 at 15 ug/disk by paper disk method; type: functional; procedure, shortened: as §2
[17] = test system: Colletotrichum gloeosporioides; assay: Antifungal activity against Colletotrichum gloeosporioides ITEM 1729 at 15 ug/disk by paper disk method; type: functional; procedure, shortened: as §1

CC(=O)OC[C@@H](C)C1=C(O)C(=O)[C@@]2(C)C/C=C(\C)CC/C=C(\C)CC[C@H](O)/C(C)=C/C[C@H]12 [FUSAPROLIFERIN]
LC50 [1]: 23.7 µg/mL (≈ 53.3 µM)

CCCCc1ccc(C(=O)O)nc1 [FUSARIC ACID]
Activity (Solanum lycopersicum): Active

NYSTATIN
inhibition zone (IZ) (Ascochyta rabiei): 38.5 mm | inhibition zone (IZ) (Botrytis cinerea [2]): 31.2 mm | inhibition zone (IZ) (Fusarium verticillioides): 18.7 mm | inhibition zone (IZ) (Wickerhamomyces anomalus [3]): 15 mm | inhibition zone (IZ) (Alternaria alternata [4]): 30.2 mm | inhibition zone (IZ) (Kluyveromyces marxianus): 19.5 mm | Activity (Fusarium subglutinans): 24 mm | inhibition zone (IZ) (Fusarium acuminatum): 20.8 mm | inhibition zone (IZ) (Alternaria citri): 30 mm | inhibition zone (IZ) [5]: 21.7 mm | inhibition zone (IZ) (Fusarium graminearum): 25.9 mm | Activity (Pichia kluyveri): 16.5 mm | inhibition zone (IZ) (Botrytis cinerea [6]): 31 mm | inhibition zone (IZ) (Wickerhamomyces anomalus [7]): 18.8 mm | inhibition zone (IZ) (Kluyveromyces lactis): 18 mm | inhibition zone (IZ) (Aspergillus parasiticus): 28.7 mm | inhibition zone (IZ) [8]: 18.5 mm | inhibition zone (IZ) (Penicillium verrucosum): 28.2 mm | inhibition zone (IZ) (Aspergillus flavus): 29 mm | inhibition zone (IZ) [9]: 18.3 mm | inhibition zone (IZ) (Fusarium incarnatum): 27 mm | inhibition zone (IZ) (Alternaria alternata [10]): 28.7 mm | inhibition zone (IZ) (Fusarium oxysporum [11]): 19.5 mm | inhibition zone (IZ) (Plenodomus tracheiphilus): 31.8 mm | inhibition zone (IZ) [12]: 37.3 mm | inhibition zone (IZ) (Starmera dryadoides): 19 mm | inhibition zone (IZ) (Fusarium oxysporum [13]): 20 mm | inhibition zone (IZ) (Cladosporium cucumerinum): 32.7 mm | inhibition zone (IZ) (Candida maltosa): 20 mm | inhibition zone (IZ) (Rhodotorula mucilaginosa): 28.5 mm | inhibition zone (IZ) [14]: 20 mm | inhibition zone (IZ) (Alternaria alternata [15]): 29.2 mm | inhibition zone (IZ) (Alternaria alternata [16]): 32.2 mm | inhibition zone (IZ) (Saccharomyces cerevisiae): 21 mm | inhibition zone (IZ) [17]: 38.2 mm

— ChEMBL document CHEMBL1155568, “Biological characterization of fusapyrone and deoxyfusapyrone, two bioactive secondary metabolites of Fusarium semitectum” (J Nat Prod, 2000)
